Experimental data gathered from unrelated publications.
Method: competition with immobilised ligand
JAK3 JH1: Tyrosine-protein kinase JAK3, JH1 (JAK3, Homo sapiens, UniProt P52333)

Structure (SMILES) | target | effect on | concentration | remaining binding
CC1=C(C#N)C(c2ccc3c(c2)c(NC(=O)c2ccccc2C)nn3C)C(C#N)=C(C)N1 | JAK3 JH1 | cell-free assay | 1 µM | 83%
c1cncc(-c2cccc(Nc3nccc(NC4CCCCC4)n3)c2)c1 | JAK3 JH1 | binding | 10 µM | 6.4%
O=C(NCCCN1CCOCC1)c1ccc(Nc2nccc(-c3cc4ccccc4s3)n2)cc1 | JAK3 JH1 | binding | 1 µM | 6.4%
C[C@@]1(Cc2ccc(C#N)cc2)C(=O)N(c2cc(Cl)cc(Cl)c2)c2ncc(C(=O)NC3(c4nc(C5CCC5)no4)CC3)n21 | JAK3 JH1 | cell-free assay | 1 µM | 100%
C[C@@H]1CN(c2ccc3ncc(-c4ccc5[nH]nc(C6CC6)c5c4)n3n2)C[C@H](C)O1 | Tyrosine-protein kinase JAK3 (JAK3, Homo sapiens, UniProt P52333) | binding | 50 nM | 76%
O=C(Nc1c[nH]nc1C(=O)NC1CCNCC1)c1cc(F)cc(F)c1 | JAK3 JH1 | binding | 1 µM | 100%
N#Cc1ccccc1CSc1nnc2c(n1)[nH]c1ccccc12 | JAK3 JH1 | binding | 10 µM | 93%
O=C(NCCCN1CCOCC1)c1ccc(Nc2ncc(Cl)c(-c3ccc(Cl)s3)n2)cc1 | JAK3 JH1 | binding | 1 µM | 0.8%
CN(C)c1nccc(-c2cnn3ncccc23)n1 | JAK3 JH1 | cell-free assay | 1 µM | 0%
NS(=O)(=O)c1cc(NC(=O)C2(c3ccccc3Cl)CC2)ccc1Oc1cccc(Cl)c1 | JAK3 JH1 | cell-free assay | 1 µM | 64%
CCN1CCN(Cc2ccc(C(=O)Nc3ccc(C)c(Oc4ccc5c(c4)CC(=O)N5)c3)cc2C(F)(F)F)CC1 | JAK3 JH1 | binding | 1 µM | 97%
Nc1ncc2c(n1)-c1c([nH]c3ccc(C#CC4CC4)cc13)CCCC2 | JAK3 JH1 | binding | 1 µM | 80%
Cc1cnn2ncc(-c3ccnc(N(C)C)n3)c2c1 | JAK3 JH1 | cell-free assay | 1 µM | 91%
O=C(Nc1cccnn1)N1CCC(=Cc2cccc(Oc3ccc(C(F)(F)F)cn3)c2)CC1 | JAK3 JH1 | cell-free assay | 1 µM | 100%
CC1CCCN1c1nccc(-c2cnn3ncccc23)n1 (stereo not shown) | JAK3 JH1 | cell-free assay | 1 µM | 97%
N#CC1(c2ccccn2)CCN(Cc2cc(C(=O)N3CCCC3)c(=O)n3ccccc23)CC1 | JAK3 JH1 | cell-free assay | 1 µM | 100%
COc1ncc2cc3ccccc3nc2c1C#N | JAK3 JH1 | cell-free assay | 5 µM | 63%
CNC(=O)[C@@H]1CC[C@@H](n2c(-c3ccc4cnccc4c3)nc3ccc(C(=O)NCc4cccc(C(N)=O)c4)cc32)C1 | JAK3 JH1 | binding | 1 µM | 100%
O=C(NCc1ncc(C(F)(F)F)cc1Cl)c1ccc2c(c1)C1(CCS(=O)(=O)CC1)[C@H](C1CC1)N2S(=O)(=O)c1ccc(F)cc1 | JAK3 JH1 | cell-free assay | 1 µM | 79%
O=C(c1ccc(Nc2ncc(Cl)c(-c3cc4ccccc4s3)n2)cc1)N1CCC(N2CCCC2)CC1 | JAK3 JH1 | binding | 1 µM | 0%
Nc1c(C(=O)NCc2ccc(C(=O)NCCCC3CCCCC3)cc2)cnn1-c1ccccc1 | JAK3 JH1 | cell-free assay | 0.1 µM | 100%
CN(CCCC(F)(F)F)c1nccc(-c2cnn3ncccc23)n1 | JAK3 JH1 | cell-free assay | 1 µM | 71%
